Results: publication PMC12248229 (PeerJ, 2025)
Read-outs that look alike come from different tables or passages of the source.

Experiments:
in vivo = assay type: in vivo, Sprague-Dawley (SD) rats; details: for AUC(0-t): AUC0–t; for AUC(0-inf): AUC0–∞; for MRT last: MRT0–t; for MRT inf: MRT0–∞; for half-life: t1/2, rats
Ugt1a7 = assay: qRT-PCR mRNA expression in rat liver and intestine after 7 days of dosing; assay type: in vivo; details: either the liver or the intestine of rats, after multiple doses
Summary of the method: (§1)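 Rats (n = 6/group) gavaged daily for 7 days with test compound: 2.5 or 1 mg/kg in 0.5% CMC-Na, or 100 mg/kg in 0.5% CMC-Na with 5% DMSO. Liver and intestine harvested under chloral hydrate and stored at −80 °C. TRNzol RNA extraction; 1 μg RNA reverse-transcribed. qPCR: 95 °C 15 min, then 40 cycles of 95 °C 10 s/60 °C 32 s. […] reference; 2^−ΔΔCT.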

P-gp = assay: as above; assay type: in vivo; details: after multiple doses
Summary of the method: as §1

Oatp1b2 = assay: qRT-PCR mRNA expression in rat liver after 7 days of dosing; assay type: in vivo; details: after multiple doses
Summary of the method: as §1

[1] = Stability of analytes in rat plasma; assay type: physicochemical; details: n = 6
[2] = ref Chen et al., 2021, Zhang et al.; cited from earlier work
[3] = assay type: in vivo, Sprague-Dawley (SD) rats; details: for AUC(0-t): AUC0–t; for AUC(0-t) / Cmax / MRT last / MRT inf / Tmax / half-life / CLz / Vz: n = 6; for MRT last: MRT0–t; for MRT inf: MRT0–∞; for half-life: t1/2, rats
Ugt2b7 = assay: qRT-PCR mRNA expression in rat liver and intestine after 7 days of dosing; assay type: in vivo; details: after administration for seven consecutive days
Summary of the method: as §1

[4] = system: patients with advanced HCC; details: ref Llovet et al., 2008, cited from earlier work
[5] = ref Lathia et al., 2006; cited from earlier work
[6] = Sprague-Dawley, rat, in vivo, po, 1 mg/kg, rats, henagliflozin 1 mg/kg after sorafenib 100 mg/kg for 7 consecutive days, n = 6
[7] = Sprague-Dawley, rat, in vivo, po, 1 mg/kg, rats, henagliflozin 1 mg/kg oral, alone, n = 6
[8] = rats, henagliflozin 1 mg/kg after sorafenib 100 mg/kg for 7 consecutive days, n = 6
[9] = rats, henagliflozin and sorafenib, versus control group
[10] = Autosampler (15 °C) for 6 h, nominal 10 ng/mL
[11] = Autosampler (15 °C) for 6 h, nominal 800 ng/mL
[12] = Autosampler (15 °C) for 6 h, nominal 1,500 ng/mL
[13] = Room temperature for 4 h, nominal 10 ng/mL
[14] = Room temperature for 4 h, nominal 800 ng/mL
[15] = Room temperature for 4 h, nominal 1,500 ng/mL
[16] = Three freeze–thaw cycles (−80 °C to 25 °C), nominal 10 ng/mL
[17] = Three freeze–thaw cycles (−80 °C to 25 °C), nominal 800 ng/mL
[18] = Three freeze–thaw cycles (−80 °C to 25 °C), nominal 1,500 ng/mL
[19] = −80 °C for 30 days, nominal 10 ng/mL
[20] = −80 °C for 30 days, nominal 800 ng/mL
[21] = −80 °C for 30 days, nominal 1,500 ng/mL
[22] = Sprague-Dawley, rat, plasma, po, 100 mg/kg, rats, sorafenib 100 mg/kg after empagliflozin […] for 7 consecutive days
[23] = Sprague-Dawley, rat, plasma, po, 100 mg/kg, rats, sorafenib 100 mg/kg after henagliflozin 1 mg/kg for 7 consecutive days
[24] = Sprague-Dawley, rat, plasma, po, 100 mg/kg, rats, sorafenib 100 mg/kg by gavage, alone
[25] = rats, after empagliflozin, versus sorafenib alone group
[26] = rats, coadministered with henagliflozin, versus sorafenib alone
[27] = rats, sorafenib 100 mg/kg after empagliflozin […] for 7 consecutive days
[28] = rats, sorafenib 100 mg/kg after henagliflozin 1 mg/kg for 7 consecutive days
[29] = rats, sorafenib 100 mg/kg by gavage, alone

CCOc1ccc(Cc2cc([C@@]34OC[C@@](CO)(O3)[C@@H](O)[C@H](O)[C@H]4O)ccc2Cl)cc1F [Henagliflozin]
AUC(0-t) (in vivo; [6]): 3.45 µg·h/mL | AUC(0-t) (in vivo; [7]): 1.92 µg·h/mL | AUC(0-inf) (in vivo; [6]): 3.46 µg·h/mL | AUC(0-inf) (in vivo; [7]): 1.95 µg·h/mL | Cmax (in vivo; Sprague-Dawley, rat, in vivo, po, 1 mg/kg, Cmax, rats, henagliflozin 1 mg/kg oral, alone, n = 6): 0.197 ± 0.0369 µg/mL | MRT last (in vivo; [6]): 9.36 ± 3.63 h | MRT last (in vivo; [7]): 7.84 ± 1.68 h | MRT inf (in vivo; [6]): 9.49 ± 3.57 h | MRT inf (in vivo; [7]): 8.49 ± 2.86 h | Tmax (in vivo; [6]): 1.33 ± 1.36 h | Tmax (in vivo; [7]): 3.25 ± 1.67 h | half-life (in vivo; Sprague-Dawley, rat, in vivo, po, 1 mg/kg, henagliflozin 1 mg/kg after sorafenib 100 mg/kg for 7 consecutive days, n = 6): 5.1 ± 1.31 h | half-life (in vivo; Sprague-Dawley, rat, in vivo, po, 1 mg/kg, henagliflozin 1 mg/kg oral, alone, n = 6): 5.11 ± 3.62 h | CLz (in vivo; [8]): 0.30 ± 0.05 L/h/kg | Vz (in vivo; [8]): 2.25 ± 0.77 L/kg | CLz (in vivo; rats, henagliflozin 1 mg/kg oral, alone, n = 6): 0.53 ± 0.1 L/h/kg | differences in Tmax, t1/2, Vz/F, MRT0–t and MRT0–∞ of henagliflozin (in vivo; rats, henagliflozin and sorafenib versus control): no significant differences | increase of AUC0–t of henagliflozin (in vivo; [9]): 79.1% | increase of AUC0–∞ of henagliflozin (in vivo; [9]): 77.7% | change in the expression of Ugt1a7 (Ugt1a7): no significant change | decrease of mRNA expression of P-gp (P-gp; rat intestine): 43.2% | decrease of mRNA expression of P-gp (P-gp; rat liver): 27.1% | decrease of mRNA expression of Oatp1b2 (Oatp1b2): 38.4% | Stability: Accuracy (RE%) [1, 10]: −4.33% | Stability: Mean ± SD measured concentration [1, 10]: 9.57 ± 0.87 ng/mL | Stability: Accuracy (RE%) [1, 11]: −1.90% | Stability: Mean ± SD measured concentration [1, 11]: 784.83 ± 31.98 ng/mL | Stability: Accuracy (RE%) [1, 12]: −4.22% | Stability: Mean ± SD measured concentration [1, 12]: 1,436.67 ± 29.44 ng/ml | Stability: Accuracy (RE%) [1, 13]: −0.28% | Stability: Mean ± SD measured concentration [1, 13]: 9.97 ± 0.73 ng/mL | Stability: Accuracy (RE%) [1, 14]: −4.63% | Stability: Mean ± SD measured concentration [1, 14]: 763.00 ± 31.79 ng/mL | Stability: Accuracy (RE%) [1, 15]: −2.00% | Stability: Mean ± SD measured concentration [1, 15]: 1,470.00 ± 59.67 ng/ml | Stability: Accuracy (RE%) [1, 16]: −1.70% | Stability: Mean ± SD measured concentration [1, 16]: 9.83 ± 0.95 ng/mL | Stability: Accuracy (RE%) [1, 17]: −3.65% | Stability: Mean ± SD measured concentration [1, 17]: 770.83 ± 18.66 ng/mL | Stability: Accuracy (RE%) [1, 18]: 0.56% | Stability: Mean ± SD measured concentration [1, 18]: 1,508.33 ± 72.78 ng/ml | Stability: Accuracy (RE%) [1, 19]: −1.12% | Stability: Mean ± SD measured concentration [1, 19]: 9.89 ± 0.95 ng/mL | Stability: Accuracy (RE%) [1, 20]: −1.35% | Stability: Mean ± SD measured concentration [1, 20]: 789.17 ± 38.83 ng/mL | Stability: Accuracy (RE%) [1, 21]: −2.11% | Stability: Mean ± SD measured concentration [1, 21]: 1,468.33± 53.45 ng/ml | eliminated by the fecal route [2]: 50% | eliminated by the renal route [2]: 30%

CNC(=O)c1cc(Oc2ccc(NC(=O)Nc3ccc(Cl)c(C(F)(F)F)c3)cc2)ccn1 [Sorafenib]
AUC(0-inf) ([3]; Sprague-Dawley, rat, plasma, po, 100 mg/kg): 20.6 µg·h/mL | AUC(0-t) [3, 22]: 37 µg·h/mL | AUC(0-t) [3, 23]: 33.5 µg·h/mL | AUC(0-t) [3, 24]: 20 µg·h/mL | Cmax [3, 22]: 1.86 µg/mL | Cmax [3, 23]: 1.23 µg/mL | Cmax [3, 24]: 0.967 ± 0.176 µg/mL | MRT last [3, 22]: 28.7 ± 11.5 h | MRT last [3, 23]: 51 ± 11.1 h | MRT last [3, 24]: 37.2 ± 11.4 h | MRT inf [3, 23]: 66 ± 24.8 h | MRT inf [3, 24]: 40.5 ± 13.4 h | Tmax [3, 23]: 5.67 ± 2.58 h | Tmax [3, 24]: 4.33 ± 2.07 h | half-life ([3]; Sprague-Dawley, rat, plasma, po, 100 mg/kg, sorafenib 100 mg/kg after empagliflozin […] for 7 consecutive days): 47.6 ± 32.2 h | half-life ([3]; Sprague-Dawley, rat, plasma, po, 100 mg/kg, sorafenib 100 mg/kg after henagliflozin 1 mg/kg for 7 consecutive days): 28.6 ± 21.7 h | half-life ([3]; Sprague-Dawley, rat, plasma, po, 100 mg/kg, sorafenib 100 mg/kg by gavage, alone): 18.7 ± 4.85 h | decrease of CLz/F of sorafenib ([3]; rats, after empagliflozin, versus control group): 45% | increase of AUC0–t of sorafenib [3, 25]: 84% | increase of AUC0–∞ of sorafenib [3, 25]: 93% | increase of Cmax of sorafenib [3, 25]: 92% | increase of AUC0–t of sorafenib [3, 26]: 67% | increase of AUC0–∞ of sorafenib [3, 26]: 80% | CLz [3, 27]: 3.20 ± 2.01 L/h/kg | Vz [3, 27]: 201.55 ± 161.11 L/kg | CLz [3, 28]: 2.81 ± 0.65 L/h/kg | Vz [3, 28]: 110.19 ± 73.12 L/kg | CLz [3, 29]: 5.82 ± 2.59 L/h/kg | Vz [3, 29]: 93.83 ± 63.20 L/kg | downregulation of mRNA expression of Ugt2b7 (Ugt2b7; rat intestine): 68.3% | effect on the expression of Ugt2b7 (Ugt2b7; rat liver): did not significantly affect | HR (overall survival versus control group) ([4]; 95% confidence interval [0.55–0.87], P < 0.001): 0.69 | median overall survival ([4]; patients in the sorafenib group, phase 3 versus placebo): 10.7 months | administered dose eliminated as oxidative metabolites [5]: less than 5% | administered dose removed from the body through glucuronidation [5]: 15%
